Data as given in ChEMBL document CHEMBL2321840, “Synthesis and structure-activity relationships of indazole arylsulfonamides as allosteric CC-chemokine receptor 4 (CCR4) antagonists” (J Med Chem, 2013).
Converted amounts (≈) assume the structure as drawn.

Key:
[1] = Equilibrium solubility of the compound in simulated gastric fluid at pH 1.6 after 24 hrs by HPLC analysis; assay type: physicochemical
Outline: (§1)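 Solid compound was equilibrated 24 h in the stated medium: water, SGF pH 1.6, FeSSIF pH 6.5, FaSSIF pH 6.5 or saline. Dissolved compound was quantified by HPLC.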

[2] = Equilibrium solubility of the compound in saline after 24 hrs by HPLC analysis; assay type: physicochemical; outline: as §1
[3] = Equilibrium solubility of the compound in water after 24 hrs by HPLC analysis; assay type: physicochemical; outline: as §1
[4] = target: C-C chemokine receptor type 5 (Homo sapiens, UniProt P51681); experiment: Antagonist activity at CCR5 receptor (unknown origin) by [35S]GTPgammaS binding assay; assay type: functional
Sequence of C-C chemokine receptor type 5 (P51681 whole entry): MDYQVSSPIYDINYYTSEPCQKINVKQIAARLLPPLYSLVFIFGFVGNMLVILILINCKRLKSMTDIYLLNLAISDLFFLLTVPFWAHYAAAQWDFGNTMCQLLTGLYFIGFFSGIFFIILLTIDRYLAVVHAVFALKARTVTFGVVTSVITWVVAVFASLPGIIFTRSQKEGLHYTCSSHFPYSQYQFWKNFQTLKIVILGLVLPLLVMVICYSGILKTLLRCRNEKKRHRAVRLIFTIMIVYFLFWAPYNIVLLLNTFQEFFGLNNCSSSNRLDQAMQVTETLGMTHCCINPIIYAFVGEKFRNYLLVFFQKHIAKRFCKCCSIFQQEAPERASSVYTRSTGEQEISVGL

Salmonella typhimurium = experiment: Genotoxicity in Salmonella typhimurium by Ames test; assay type: toxicity, organism-based; settings: salmonella enterica subsp. enterica serovar typhimurium
[5] = Kinetic solubility of the compound in PBS using DMSO at pH 7.4 by NMR analysis; assay type: physicochemical; settings: read-out: Kinetic_solubility
[6] = Equilibrium solubility of the compound in Britton-Robinson buffer at pH 2 after 24 hrs by HPLC analysis; assay type: physicochemical
Outline: (§2)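 Solid compound was equilibrated 24 h in Britton–Robinson buffer at the stated pH. Dissolved compound was quantified by HPLC.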

[7] = Plasma protein binding in Beagle dog by equilibrium dialysis technique; assay type: ADME, cell-free, Canis lupus familiaris; settings: read-out: PPB
Outline: (§3)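 Rapid equilibrium dialysis in CD rat, beagle dog or human plasma, with compound at a nominal 1 μg/mL; n = 3.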

[8] = Plasma protein binding in human by equilibrium dialysis technique; assay type: ADME, cell-free; settings: read-out: PPB (converted); outline: as §3
[9] = Stability of the compound in solid state at 40 to 50 degC 75 % relative humidity after 1 month by NMR analysis; settings: 730.5 h
[10] = Oral bioavailability in CD rat at 10 mg/kg administered as suspension; assay type: ADME, organism-based; settings: in vivo
Rattus norvegicus [11] = experiment: Cardiotoxicity in rat at 30 to 300 mg/kg, po; assay type: toxicity, organism-based; set-up: dose 30-300 mg/kg, route oral; settings: in vivo
Outline: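 Conscious rats were given oral doses of 30, 100 and 300 mg/kg. Body temperature, cardiovascular and electrocardiographic parameters were monitored.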

Oryctolagus cuniculus [12] = organism: Oryctolagus cuniculus; experiment: Cardiotoxicity in rabbit ventricular wedge assessed as cardiovascular issues upto 10 uM; assay type: toxicity, Cardiac ventricle
[13] = Chemical stability of the compound in PBS using MeOH at pH 7.4 by NMR analysis; assay type: physicochemical; settings: buffer
Rattus norvegicus [14] = experiment: Toxicity in rat administered for 7 days; assay type: organism-based; settings: in vivo, 168 h
[15] = Equilibrium solubility of the compound in Britton-Robinson buffer at pH 10 after 24 hrs by HPLC analysis; assay type: physicochemical; outline: as §2
[16] = Plasma protein binding in CD rat by equilibrium dialysis technique; assay type: ADME, cell-free; settings: read-out: PPB; outline: as §3
[17] = target: C-C chemokine receptor type 8 (Homo sapiens, UniProt P51685); experiment: Antagonist activity at CCR8 receptor (unknown origin) by [35S]GTPgammaS binding assay; assay type: functional
Sequence of C-C chemokine receptor type 8 (P51685 whole entry): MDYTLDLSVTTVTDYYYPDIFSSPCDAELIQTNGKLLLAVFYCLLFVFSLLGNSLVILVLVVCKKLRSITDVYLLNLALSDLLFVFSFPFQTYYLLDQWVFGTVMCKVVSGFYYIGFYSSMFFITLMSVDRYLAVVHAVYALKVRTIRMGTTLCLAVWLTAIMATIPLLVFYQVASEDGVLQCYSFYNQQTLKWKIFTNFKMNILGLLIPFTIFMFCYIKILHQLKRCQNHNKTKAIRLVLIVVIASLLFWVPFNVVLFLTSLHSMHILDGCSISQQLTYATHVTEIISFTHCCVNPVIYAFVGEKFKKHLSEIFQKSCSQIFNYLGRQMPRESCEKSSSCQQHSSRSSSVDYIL

[18] = target: C-X-C chemokine receptor type 4 (Homo sapiens, UniProt P61073); experiment: Antagonist activity at CXCR4 receptor (unknown origin) by [35S]GTPgammaS binding assay; assay type: functional
Sequence of C-X-C chemokine receptor type 4 (P61073 whole entry): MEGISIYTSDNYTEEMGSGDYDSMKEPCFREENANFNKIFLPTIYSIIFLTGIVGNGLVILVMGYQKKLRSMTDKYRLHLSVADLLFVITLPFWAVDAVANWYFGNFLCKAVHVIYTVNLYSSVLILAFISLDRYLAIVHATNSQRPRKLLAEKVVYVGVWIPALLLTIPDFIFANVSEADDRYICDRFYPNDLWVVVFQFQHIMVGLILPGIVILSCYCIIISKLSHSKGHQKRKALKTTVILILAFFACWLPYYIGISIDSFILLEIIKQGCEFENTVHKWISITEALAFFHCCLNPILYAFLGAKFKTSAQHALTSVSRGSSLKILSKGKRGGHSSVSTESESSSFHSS

Oryctolagus cuniculus [19] = organism: Oryctolagus cuniculus; experiment: Cardiotoxicity in rabbit assessed as effect on contractility; assay type: toxicity
[20] = target: T1, C-C chemokine receptor type 4 (Homo sapiens, UniProt P51679); experiment: Antagonist activity at human recombinant CCR4 receptor expressed in CHO cell membranes by [35S]GTPgammaS binding assay; assay type: functional
T1 sequence (P51679 whole entry): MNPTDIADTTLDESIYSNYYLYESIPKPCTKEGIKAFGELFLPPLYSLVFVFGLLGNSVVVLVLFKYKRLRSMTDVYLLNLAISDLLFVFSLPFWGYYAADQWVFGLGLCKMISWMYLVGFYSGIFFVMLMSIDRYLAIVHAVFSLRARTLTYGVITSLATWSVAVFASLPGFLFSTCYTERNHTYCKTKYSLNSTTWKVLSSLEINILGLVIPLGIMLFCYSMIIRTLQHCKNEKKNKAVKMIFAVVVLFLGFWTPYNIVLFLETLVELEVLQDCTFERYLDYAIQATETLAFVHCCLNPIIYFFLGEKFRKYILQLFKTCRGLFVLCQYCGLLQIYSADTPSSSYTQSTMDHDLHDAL

in vivo = settings: beagle, dog, iv, 0.5 mg/kg
[21] = Lipophilicity, log D of the compound by chromatographic analysis; assay type: physicochemical
Outline: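 Chromatographic log D measured at pH 7.4.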

[22] = Chemical stability of the compound in PBS using DMSO at pH 7.4 after 100 hrs by NMR analysis; assay type: physicochemical; settings: buffer, pH 7.4, 100 h
Oryctolagus cuniculus [23] = organism: Oryctolagus cuniculus; experiment: Cardiotoxicity in rabbit assessed as liability for torsadogenic arrhythmia; assay type: toxicity
HepG2 = experiment: Cytotoxicity in human HepG2 cells assessed as effect on mitochondria; assay type: cell-based
[24] = Equilibrium solubility of the compound in fed-state simulated intestinal fluid at pH 6.5 after 24 hrs by HPLC analysis; assay type: physicochemical; outline: as §1
[25] = Kinetic solubility of the compound by chemiluminescent nitrogen detection assay; assay type: physicochemical; settings: read-out: Kinetic_solubility
Oryctolagus cuniculus [26] = organism: Oryctolagus cuniculus; experiment: Cardiotoxicity in rabbit assessed as effect on conduction; assay type: toxicity
[27] = target: T2, C-C chemokine receptor type 1 (Homo sapiens, UniProt P32246); experiment: Antagonist activity at CCR1 receptor (unknown origin) by [35S]GTPgammaS binding assay; assay type: functional
T2 sequence (P32246 whole entry): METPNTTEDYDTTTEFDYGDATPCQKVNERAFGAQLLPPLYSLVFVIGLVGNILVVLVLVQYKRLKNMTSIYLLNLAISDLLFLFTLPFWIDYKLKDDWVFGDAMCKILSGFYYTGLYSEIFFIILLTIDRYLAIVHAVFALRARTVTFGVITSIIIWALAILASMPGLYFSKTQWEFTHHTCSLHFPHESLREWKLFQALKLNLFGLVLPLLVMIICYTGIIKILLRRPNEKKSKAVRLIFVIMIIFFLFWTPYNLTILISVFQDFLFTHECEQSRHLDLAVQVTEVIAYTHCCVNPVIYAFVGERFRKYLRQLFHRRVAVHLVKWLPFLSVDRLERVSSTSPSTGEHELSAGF

[28] = Oral bioavailability in CD rat at 30 mg/kg administered as suspension; assay type: ADME, organism-based; settings: in vivo
[29] = Dissociation constant, pKa of the compound; assay type: physicochemical
[30] = target: T3, C-X-C chemokine receptor type 3 (Homo sapiens, UniProt P49682); experiment: Antagonist activity at CXCR3 receptor (unknown origin) by [35S]GTPgammaS binding assay; assay type: functional
T3 sequence (P49682 whole entry): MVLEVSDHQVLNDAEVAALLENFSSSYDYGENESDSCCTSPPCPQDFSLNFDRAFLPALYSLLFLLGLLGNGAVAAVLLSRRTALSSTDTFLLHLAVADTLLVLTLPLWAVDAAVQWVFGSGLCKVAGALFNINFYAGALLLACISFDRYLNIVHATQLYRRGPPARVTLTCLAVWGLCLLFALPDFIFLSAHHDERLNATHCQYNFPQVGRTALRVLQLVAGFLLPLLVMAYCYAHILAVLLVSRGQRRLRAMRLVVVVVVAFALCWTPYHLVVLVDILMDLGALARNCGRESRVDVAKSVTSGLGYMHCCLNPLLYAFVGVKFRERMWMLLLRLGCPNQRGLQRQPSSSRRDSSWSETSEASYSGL

Compound `COc1cccc2c1c(NS(=O)(=O)c1ccc(Cl)s1)nn2Cc1cccc(CNC(=O)C(C)(C)O)c1` has a solubility thermodynamic at 24 h [1] of 1 µg/mL (≈ 1.82 µM), a solubility thermodynamic at 24 h [2] of 73 µg/mL (≈ 133 µM) and a solubility thermodynamic at 24 h [3] of 57 µg/mL (≈ 104 µM). For the same compound, the IC50 [4] was 6.31 µM, the Activity (Salmonella typhimurium) was “Non-toxic” and the solubility kinetic [5] was 270 µg/mL (≈ 492 µM). For the same compound, the solubility thermodynamic at 24 h [6] was 3 µg/mL (≈ 5.46 µM), the fraction unbound [7] was at most 0.01 and the fraction unbound [8] was 0.01. For the same compound, the Stability [9] was “Stable”, the bioavailability [10] was 80% and the Activity (Rattus norvegicus [11]) was “Non-toxic”. The Activity (Oryctolagus cuniculus [12]) was “Non-toxic”, the Stability [13] was “Unstable” and the Activity (Rattus norvegicus [14]) was “Non-toxic”. It also gave a solubility thermodynamic at 24 h [15] of 1320 µg/mL (≈ 2410 µM), a fraction unbound [16] of at most 0.01 and an IC50 [17] of over 10 µM. For the same compound, the IC50 [18] was over 10 µM, the Activity (Oryctolagus cuniculus [19]) was “Non-toxic” and the IC50 [20] was 0.0398 µM. For the same compound, the half-life (in vivo) was 2.6 h, the chromatographic logD [21] was 4.3 and the Stability [22] was “Stable”. For the same compound, the Activity (Oryctolagus cuniculus [23]) was “Non-toxic”, the Activity (HepG2) was “Non-toxic” and the solubility thermodynamic at 24 h [24] was 23 µg/mL (≈ 41.9 µM). For the same compound, the solubility kinetic [25] was at least 162 µg/mL, the Activity (Oryctolagus cuniculus [26]) was “Non-toxic” and the IC50 [27] was over 10 µM. It also gave a bioavailability [28] of 101%, a pKa [29] of 6.54 and an IC50 [30] of over 10 µM.
